Source: PubChem
RAD54 branch: blocks human RAD54 Holliday junction branch migration; AID 602329; inhibition, % at 10.4 µM; Q92698; FAM/BHQ fluorescence; actives 0.14% (n = 360,000);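 active means mean normalized replicate activity at least 40 and at least half of replicates scoring 40 or more; inconclusive means only one of the two criteria met; inactive means mean below 40 and under half of replicates reaching 40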;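 further: 0% = median of neutral control wells and 100% = median of positive control wells; inhibitors cause a drop in the FAM fluorescence signal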
ERp5 block: inhibitors of human ERp5 | Q15084 | ERp5 insulin aggregation, absorbance 650 nm, 90 min | inhibition, % at 9.99 µM | actives 0.05% (n = 350,000);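 active means mean replicate inhibition above about 25%, with every replicate also reaching it, limit read from the data, passing the limit was not always enough; inconclusive means only one of those two criteria met; inactive means neither criterion met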
PglD DTNB: inhibitors of Campylobacter jejuni PglD acetyltransferase; actives 0.098% (n = 360,000); inhibition, % at 12.5 µM; purified PglD enzyme, DTNB colorimetric CoA detection; AID 602405; in the data active means inhibition above about 16%, passing the limit was not always enough; inconclusive means no clear call, values can overlap the other calls
FN deposit inh: fibronectin deposition inhibition | inhibition, % at 12.6 µM | actives 0.086% (n = 350,000) | AH1F fibroblasts, Alexa488-fibronectin deposition fluorescence, overnight;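 active means mean inhibition across replicates of 30% or more, regardless of how many single replicates reach that level; inconclusive means mean under 30% yet at least half of replicates reach 30%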;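 further: positive control wells lacked labelled fibronectin entirely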
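Assay system: AH1F fibroblasts / Quantity: 10000 cells per well / Medium: DMEM plus 2% serum, read in PBS / Reagent: labelled fibronectin 24 nM / Dosing: single dose, pinned / Times: 1 h cell attachment, overnight exposure to compound and label / Signal: fluorescence, ex 485 nm, em 525 nm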
S100A4 inh HTS: S100A4-myosin IIA interaction inhibition. actives 0.14% (n = 360,000). inhibition, % at 10.7 µM. S100A4/TAMRA-MyoIIA peptide fluorescence polarization. P26447;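 active means mean inhibition of at least 70% across replicates, with every replicate also reaching that level; inconclusive means mean inhibition reaches 70% but some replicates fall short; inactive means mean inhibition below 70%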
Target sequence (P26447 whole entry, looked up): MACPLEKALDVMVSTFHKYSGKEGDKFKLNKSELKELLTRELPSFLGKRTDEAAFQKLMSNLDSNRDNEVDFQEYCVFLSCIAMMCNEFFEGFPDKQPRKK
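incubation = readout 5 min after mixing, signal stable up to 60 min | system = S100A4 monomer protein | buffer or medium = HEPES pH 7.2 with CaCl2, KCl, NaCl, DTT, Triton | benchmarks = neutral control DMSO, positive control TFP | also added = fluorescent myosin IIA peptide, 5 nM | compound dosing = one concentration per compound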
PDI inh: PDI (human) enzyme inhibition; P07237; PDI insulin aggregation turbidity, A650, 90 min; inhibition, % at 10 µM; actives 0.052% (n = 350,000);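 active means mean inhibition across replicates of 30% or more, whatever share of single replicates reach that level; inconclusive means mean inhibition below 30% while every single replicate reaches 30%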
* marks the source's active call; other numbers are inactive results; ? = inconclusive; . = no result given; + = active, no number. Hits are enriched below; roughly 0.44% of the tested compounds scored in any of these assays.

SMILES	RAD54 branch	ERp5 block	PglD DTNB	FN deposit inh	S100A4 inh HTS	PDI inh
Cc1c(O)ccc2c(CC(=O)N[C@@H](Cc3c[nH]c4ccccc34)C(=O)O)cc(=O)oc12	-2.0	1.2	8.0	18.9	-4.9	59.8*
COc1ccc(-c2cc3nc[nH]c(=O)c3s2)cc1	2.1	.	-0.1	9.6	.	-2.9
O=C(NCCCN1CCOCC1)c1ccc(CS(=O)(=O)c2c(Cl)cccc2Cl)o1	3.9	5.9	7.5	-8.4	-2.4	.
CC(C)CN1C(=O)[C@@]2(c3ccc([N+](=O)[O-])cc3)CC(=O)N(CC3C4CC5CC(C4)CC3C5)[C@@H]2c2ccc(CO)cc21 (stereo partly specified)	-3.0	1.5	-4.4	.	8.5	.
CNC[C@H]1Oc2ccc(N)cc2CC(=O)N(C)C[C@@H]1C	.	.	.	-12.3	.	.
CCOC(=O)c1cnc2c(ccc3ccccc32)c1NCCN(C)C	80.5*	-7.3	3.8	4.7	-13.1	-10.9
COc1ccc(S(=O)(=O)NCCN2CCOCC2)cc1Br	-2.2	-1.6	7.2	-0.1	-11.5	-1.2
CNC[C@@H]1Oc2c(NC(=O)NC(C)C)cccc2C(=O)N(C)C[C@@H]1C	.	.	.	3.4	.	.
CC(C)NC(=O)N[C@H]1CC[C@@H](CCNS(=O)(=O)c2ccc(F)cc2)O[C@H]1CO	4.0	9.2	0.7	.	17.8	.
C[C@@H]1CN([C@H](C)CO)S(=O)(=O)c2ccc(C#C[C@@H](C)O)cc2O[C@@H]1CN(C)C(=O)C1CC1	-4.4	0.1	-2.5	-7.1	120.8*	.
C[C@H](CO)N1C[C@H](C)[C@H](CN(C)C(=O)Nc2ccc3c(c2)OCO3)Oc2ccc(NC(=O)C3CC3)cc2C1=O	2.0	-9.6	18.9	.	-0.1	.
COc1ccc(NC(=O)N[C@@H]2C=C[C@H](CC(=O)NC3CCC3)O[C@H]2CO)cc1	-6.9	-11.2	0.5	.	9.1	.
O=C1NC[C@H](Cc2ccccc2)N(C[C@H]2CCCN2C[C@H](Cc2ccc(O)cc2)N2C[C@H](Cc3ccc(O)cc3)N(CC3CCCCCC3)C(=O)C2=O)C1=O	-0.2	1.0	-2.4	-0.1	11.6	39.0*
COc1ccc(NC(=O)Nc2cccc3c2O[C@H](CN(C)S(=O)(=O)c2ccccc2)[C@@H](C)CN([C@@H](C)CO)C3=O)cc1	1.2	-1.7	-0.7	.	2.0	.
C[C@@H]1CCCn2cc(nn2)COCCNC1=O	.	.	.	0.7	.	.
CS(=O)(=O)N1C2CN(CC(F)(F)F)CC1C2c1ccc(Br)cc1 (stereo unspecified)	.	.	.	1.1	.	.
COc1ccc2c(c1OC)C[N+]1([O-])CCc3cc4c(cc3C1C2)OCO4 (stereo unspecified)	5.3	2.6	-5.1	-9.2	13.7	3.1
CCCCN(CC)Cc1ccc(CNC(=O)Nc2ccc(Cl)cc2)o1	.	-2.8	.	31.2*	-4.8	-4.4
CN1c2ccc(-c3ccccc3)cc2[C@@H]2[C@@H](CCN2C(=O)CN2CCOCC2)[C@@H]1CO	4.1	5.6	2.1	30.0*	-6.1	.
CC[n+]1ccc(/C=C2\Sc3ccccc3N2CCCS(=O)(=O)[O-])c2ccccc21	-12.1	7.6	-5.7	-11.9	0.6	0.4
CC(C(=O)N1CCOCC1)N1C(=O)c2cccc3cccc(c23)C1=O (stereo unspecified)	.	-4.4	.	1.2	-1.3	18.1
CC(C)C[C@H]1CNC(=O)C(=O)N1C[C@@H]1CCCN1C[C@H](CC(C)C)N1C[C@H](Cc2ccc(O)cc2)N(CCc2ccccc2)C(=O)C1=O	.	2.2	.	+	-6.3	.
C[C@H](O)C#Cc1ccc2c(c1)O[C@@H](CN(C)C)[C@H](C)CN([C@H](C)CO)S2(=O)=O	5.3	-2.0	1.7	48.1*	16.4	.
Cc1cccc(/C=N/Nc2cc(N3CCOCC3)nc(N3CCOCC3)n2)c1	.	0.1	.	35.6*	4.5	-6.3
COCC(=O)N(C)C[C@H]1Oc2cc(C#CC(C)(C)O)ccc2S(=O)(=O)N([C@H](C)CO)C[C@H]1C	2.7	72.8*	6.2	.	-3.2	.
